# Screening results (PubChem BioAssay)
# Scp1 inh: inhibitors of human Scp-1 phosphatase. Q9GZU7. Recombinant Scp1, phosphopeptide, malachite green phosphate absorbance. inhibition, % at 20 µM. hit rate 0.88% among 340,000;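 active means inhibition above about 50% at 20 µM, limit read from the data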;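 further: plate controls were DMSO wells with enzyme for no effect and wells lacking enzyme for full effect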
#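 Times: enzyme reaction 45 min at room temperature, colour 5 min, stabilisation 30 min. Material: SCP-1 catalytic fragment, aa 76-261. Medium: Acidic Tris acetate buffer with magnesium and detergent. Signal: colorimetric free-phosphate detection, absorbance 630 nm. Read-out basis: % inhibition of SCP-1 phosphate liberation. Reagent: Phosphorylated 17-residue peptide substrate.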
# F508del corr: correctors of CFTR F508del function in bronchial epithelial cells. CFBE cells, YFP halide quenching; stimulated with forskolin plus potentiator P3; % fluorescence drop versus neutral controls. AID 720511. hit rate 0.36% among 350,000. activity (quench increase), % at 7.58 µM;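 active means mean added fluorescence quench of at least 8% versus neutral control, with both replicates also reaching 8%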;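 further: cells transiently co-express mutant CFTR-F508del with the halide-sensitive YFP; corrector assay measuring rescue of mutant channel to the surface after 24 h compound exposure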
# STEP inh: STEP (human) phosphatase inhibition. recombinant STEP, OMFP fluorogenic substrate, fluorescence. P54829. AID 588621. hit rate 0.25% among 360,000. inhibition, % at 20 µM;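 active means inhibition at 20 µM, scaled per plate between control wells, above about 37%, limit read from the data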;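 further: 0% = DMSO with enzyme and substrate and 100% = substrate only without enzyme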
# Target sequence (P54829 whole entry, looked up): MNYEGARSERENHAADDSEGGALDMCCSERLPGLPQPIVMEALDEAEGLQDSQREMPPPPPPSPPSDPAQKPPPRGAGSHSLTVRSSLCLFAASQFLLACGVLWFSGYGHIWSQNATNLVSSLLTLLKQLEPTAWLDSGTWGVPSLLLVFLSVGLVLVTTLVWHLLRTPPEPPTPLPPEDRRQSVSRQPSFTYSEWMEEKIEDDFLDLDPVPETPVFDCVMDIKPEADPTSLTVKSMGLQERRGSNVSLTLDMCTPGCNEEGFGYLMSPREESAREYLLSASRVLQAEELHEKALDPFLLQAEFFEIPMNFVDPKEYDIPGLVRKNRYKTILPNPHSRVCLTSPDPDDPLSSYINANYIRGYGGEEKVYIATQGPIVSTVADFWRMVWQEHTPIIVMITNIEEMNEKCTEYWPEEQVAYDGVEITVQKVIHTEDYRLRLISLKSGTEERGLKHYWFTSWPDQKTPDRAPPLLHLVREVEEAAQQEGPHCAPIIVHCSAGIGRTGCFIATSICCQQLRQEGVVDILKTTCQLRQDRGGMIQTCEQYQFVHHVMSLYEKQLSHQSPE
#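 System: isolated STEP enzyme; schedule: 20 min enzyme reaction at room temperature, protected from light; medium: Bis-Tris buffer pH 6.0, 2.5 mM DTT, 0.005% Tween 20; signal: fluorescence, 480/540 nm; dosing: single compound dose of 20 µM, 1% DMSO final; also added: OMFP substrate, 25 µM final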
# SUMO1 PPI mod: modulators of human SUMO1-mediated protein-protein interactions; P63165; SUMO1 binding to a labelled peptide, TR-FRET, 1 h; inhibition, % at 20 µM; hit rate 0.33% among 360,000; AID 602429; in the data active means inhibition above about 37%
# Target sequence (P63165 whole entry, looked up): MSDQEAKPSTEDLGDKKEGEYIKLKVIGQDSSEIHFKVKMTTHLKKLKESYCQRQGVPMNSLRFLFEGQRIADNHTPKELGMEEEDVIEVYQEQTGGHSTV
# LMPTP block: LMPTP (human) inhibition | recombinant LMPTP-A, OMFP fluorogenic substrate, fluorescence intensity | hit rate 0.22% among 360,000 | inhibition, % at 20 µM | P24666;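 active means compounds that cut the enzyme signal by at least half of the control window in the single-dose screen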;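 further: plate controls were DMSO wells with enzyme plus substrate for no effect and substrate without enzyme for full effect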
#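 Material: LMPTP-A; amount: 0.625 nM enzyme; doses: single 20 µM dose; times: reaction 50 min, room temperature, dark; technique: fluorescence intensity of OMFP turnover product; benchmarks: no-enzyme and uninhibited controls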
# DNMT1 inh: blocks human DNA methyltransferase DNMT1; P26358; DNMT1 molecular beacon, Hinp1I cleavage, fluorescence; inhibition (reported as % activation of signal), % at 10 µM; hit rate 0.83% among 360,000; AID 588458; in the data active means inhibition above about 50%
# Scp1 confirm: confirmation of human Scp-1 phosphatase inhibitors | shares compounds with Scp1 inh | recombinant SCP-1 catalytic domain, phosphate release, malachite green absorbance | inhibition, % at 20 µM | hit rate 61% among 2,500 | AID 540281;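 further: plate controls were DMSO with enzyme for no effect and buffer wells lacking enzyme for full effect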
# MG interference: counter-screen for Scp-1 inhibitors: colorimetric interference; Colorimetric interference counterscreen, malachite green absorbance 630 nm; 2,500 tested, under 10 active; apparent inhibition (interference), % at 20 µM; shares compounds with Scp1 inh;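 further: compounds added after enzyme reaction finished so only phosphate colour detection is probed; plate controls were DMSO wells with completed Scp-1 reaction for no effect and substrate wells lacking enzyme for full effect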
# Scp-1 Tm shift: Scp-1 (human) binding by thermal shift. shares compounds with Scp1 inh. Recombinant SCP1, Sypro Orange thermal shift Tm. thermal shift relative to vanadate control, % at 40 µM. hit rate 25% among 1,500. AID 540329;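 active means substances whose mean melting-temperature shift, as a percentage of the reference inhibitor's shift, reaches about 5.3%, limit read from the data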;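 further: 0% = Tm of DMSO wells and 100% = Tm with sodium orthovanadate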
# DNMT1 confirm: confirmation of human DNMT1 inhibitors; shares compounds with DNMT1 inh; DNMT1 molecular beacon HinP1I cleavage, fluorescence; inhibition, % at 10 µM; hit rate 8% among 2,300; AID 602385;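 active means average inhibition of at least 30% in the single-concentration confirmation test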
# Beacon interf: shows spectral interference in the DNMT1 beacon assay; shares compounds with DNMT1 inh; DNMT1 molecular beacon spectral interference counterscreen, fluorescence 485/520; activation (fluorescence interference), % at 10 µM; hit rate 1% among 2,300; AID 602387;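 active means activation of at least 30% at 10 µM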;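 further: DNMT1 catalytic domain with a HinP1I cleavage step and a FAM/dabcyl DNA beacon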
# Active calls of the source: *; · = no result given. Rows were chosen to be rich in hits. Some 1.6% of all compounds tested hit in one or more screens of this group.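 How the source made its calls, unless noted: active means inhibition of at least 30% at 20 µM; inactive means the rest.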
SMILES,Scp1 inh,F508del corr,STEP inh,SUMO1 PPI mod,LMPTP block,DNMT1 inh,Scp1 confirm,MG interference,Scp-1 Tm shift,DNMT1 confirm,Beacon interf
N#C[C@@H]1[C@H](c2ccccc2)[C@H](CO)N1S(=O)(=O)c1ccc(-c2ccccc2)cc1,·,1.0,·,·,·,·,·,·,·,·,·
O=C1C2C3C=CC(C3)C2C(=O)N1Nc1ccc([N+](=O)[O-])cc1[N+](=O)[O-] (stereo not drawn),-1.9,0.2,0.3,-32.7,-2.8,-5.0,·,·,·,·,·
CN(CCC#N)C(=O)COC(=O)c1c2c(nc3ccccc13)/C(=C\c1ccco1)CC2,84.4*,-1.7,36.7,57.3*,67.3*,77.1*,53.5*,-11.5,10.3*,7.5,6.5
COc1cc(NC(=O)c2ccccc2)c(OC)cc1NC(=O)Cc1cccs1,71.4*,-0.8,2.2,6.5,23.7,72.6*,65.7*,-15.9,8.0*,3.8,-7.0
Cc1cc(C=O)c(C)n1-c1ccc(Cl)c(C(=O)O)c1,73.6*,-0.5,65.6*,10.2,3.7,87.7*,76.1*,-15.6,6.2*,21.0,-2.2
C#CCn1c(=NC(=O)c2cccs2)sc2cccc(OC)c21,16.8,0.8,2.0,-5.1,11.1,57.9*,·,·,·,3.2,33.4*
Cc1ccc([N+](=O)[O-])cc1NC(=O)Cc1cccs1,66.6*,1.7,0.3,-11.9,26.0,80.7*,60.5*,-21.9,5.9*,8.0,2.0
CN(C)CC(=O)N[C@@H]1CC[C@H](CCn2cc(C3CC3)nn2)O[C@H]1CO,·,-0.1,·,·,·,·,·,·,·,·,·
CCOC(=O)N1CCN(C(=O)C2CC(c3ccccc3OC)=NO2)CC1 (stereo not drawn),-2.7,1.3,1.8,-0.6,-1.1,0.8,·,·,·,·,·
C=C(C)C(=O)Nc1cccc(C2=NOC3(C2)C[C@@H](C(N)=O)N(C(=O)CC(c2ccccc2)c2ccccc2)C3)c1 (stereo partly drawn),62.5*,1.0,0.9,77.3*,1.2,101.4*,56.8*,-15.6,-30.6,19.4,2.5
COc1ccc2c(C)cc(SCC(=O)Nc3cc(C(N)=O)cc(C(N)=O)c3)nc2c1,49.9,-1.2,19.8,-148.5,0.1,-2.4,·,·,·,·,·
CO[C@@H]1CN(C)C(=O)c2ccc(NC(C)=O)cc2OC[C@H](C)N(C(=O)c2cnccn2)C[C@H]1C,·,1.1,·,·,·,·,·,·,·,·,·
CCC/C(C)=N/NC(=O)c1ccccc1O,-8.7,·,0.5,2.7,-3.2,1.7,·,·,·,·,·
C[C@@H]1CN([C@@H](C)CO)C(=O)c2cc(NS(=O)(=O)c3cn(C)cn3)ccc2O[C@@H](C)CCCCO[C@H]1CN(C)S(=O)(=O)c1ccc(Cl)cc1,·,0.5,·,·,·,·,·,·,·,·,·
O=C(Cn1cnc2scc(-c3cccc([N+](=O)[O-])c3)c2c1=O)NCc1ccco1,77.7*,-0.4,7.5,-7.2,21.4,82.9*,70.3*,-11.5,10.6*,16.5,-1.4
Cc1ccsc1/C=C/C1=Cc2c(sc(NC(=O)CSc3n[nH]c(N)n3)c2C#N)C(C)(C)C1,58.2*,·,11.8,31.8,10.0,89.7*,25.3,-14.2,·,4.3,1.1
COc1ccc(N2Cc3cccc(C(=O)N4CCOCC4)c3C2=O)cc1,0.5,·,4.6,-0.1,-1.9,-0.3,·,·,·,·,·
Cc1cccc(NC(=O)Cn2c(O)c(N=NC(=O)c3ccccc3O)c3ccccc32)c1,88.2*,·,36.1,-8.4,35.4,88.0*,85.6*,-8.2,4.0,15.1,-3.1
CCN(CC)c1ccc(S(=O)(=O)N2CCOCC2)cc1NC(=O)CN1CCN(Cc2ccccc2)CC1,-9.0,-3.8,2.9,2.8,-1.5,57.6*,·,·,·,0.2,4.0
O=C(Cc1cccnc1)N1CC(=O)N2[C@H](C1)[C@@H](c1ccc(C#CC3CC3)cc1)[C@@H]2CO,·,4.2,·,·,·,·,·,·,·,·,·
Cc1ccc(C)c(S(=O)(=O)N2CCN(C(=O)/C=C/c3ccco3)CC2)c1,23.1,0.7,-1.2,-1.1,3.4,75.7*,·,·,·,6.6,1.8
O=C(CSc1ncn(-c2ccccc2)n1)Nc1nc2ccccc2s1,3.1,·,-4.3,0.9,0.2,-4.0,·,·,·,·,·
Cc1csc2c(=O)sc(NC(=O)c3ccc(F)cc3Cl)nc12,44.6,-0.7,6.4,5.9,2.7,-1.0,·,·,·,·,·
C/C=C(\C)C(=O)Nc1cccc(C2=NOC3(C2)C[C@@H](C(N)=O)N(C(=O)/C(C)=C/C)C3)c1 (stereo partly drawn),-8.6,1.8,-3.1,3.3,-1.7,4.5,·,·,·,·,·
COc1ccc(NC(=O)CN(C)C(=O)c2cccc(-n3cccc3)c2)cc1,·,3.6,5.9,18.9,6.2,83.1*,·,·,·,8.4,-0.4
O=C(OCc1cc(=O)n2c(n1)sc1ccccc12)c1ccc(O)cc1O,78.1*,0.1,3.2,3.7,12.8,69.8*,60.1*,-11.7,0.1,6.2,-7.1
